This passage reports IC50 and IC95 results from ChEMBL document CHEMBL1125217, “2-Pyridinone derivatives: a new class of nonnucleoside, HIV-1-specific reverse transcriptase inhibitors” (J Med Chem, 1991).

The target in test [1] is Human immunodeficiency virus type 1 reverse transcriptase (Human immunodeficiency virus 1, UniProt Q72547). As to the kind of experiment: Inhibitory activity against HIV-1 reverse transcriptase (RT).
Test [2] relates to H9. As to the kind of experiment: Concentration which inhibited >95% spread of HIV-1 strain IIIb infection in susceptible H-9 cell culture. It counts as functional. The conditions noted are these: Homo sapiens, read-out: CIC95. The method in brief:
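H9 human T-lymphoid cells in RPMI 1640 with 10% heat-inactivated FBS were pre-incubated one day with serial 2-fold inhibitor dilutions, then infected with HIV-1 IIIb at low multiplicity (<0.001). Inhibitor was kept present for 13-14 days. Spread was measured by p24 core antigen ELISA of supernatants. CIC95 is the concentration blocking >95% of spread.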

Test [3] deals with MT4. Description: Concentration which inhibited >95% spread of HIV-1 strain IIIb infection in susceptible MT-4 cell culture. The class given is functional. The conditions noted are these: Homo sapiens, read-out: CIC95. In a few lines:
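MT-4 human T-lymphoid cells in RPMI 1640 with 10% heat-inactivated FBS were infected en masse with HIV-1 IIIb (multiplicity 0.01) for 24 h. They were then washed and plated with serial 2-fold inhibitor dilutions for 3 more days. Spread was measured by p24 core antigen ELISA. CIC95 is the concentration blocking >95% of spread.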

In test [1], `CCc1cc(NCc2nc3ccccc3[nH]2)c(O)nc1C` came in with an IC50 of 6400 nM.

In turn, `CCc1cc(NCc2nc3cccc(C)c3o2)c(O)nc1C` had an IC50 in test [1] of 55 nM.

`CCc1cc(NCc2nc3c(Cl)ccc(Cl)c3o2)c(O)nc1C` [L-697661]: the results for the IC95 in test [2] and in test [3] were 100 nM and 50 nM, respectively. This molecule yielded an IC50 in test [1] of 19 nM.

Molecule `CCc1cc(NCc2ccc3ccccc3c2)c(=O)[nH]c1C` came in with an IC50 in test [1] of 440 nM.

For the molecule `CCc1cc(NCc2nc3ccccc3o2)c(O)nc1C`, the IC50 in test [1] was 210 nM.

On to `CCc1cc(CCc2nc3ccccc3o2)c(O)nc1C`, for which the IC95 in test [2] was found to be 200 nM; in test [3] it was 100 nM. Moreover, the IC50 in test [1] was 22 nM.

Turning to `Cc1ccnc2c1NC(=O)c1cccnc1N2C1CC1` [NEVIRAPINE], the IC95 in test [3] came out at 100 nM.

`CCc1cc(NCc2nc3c(C)cccc3o2)c(O)nc1C` registered an IC50 in test [1] of 125 nM.

In the case of `CC(C)=CCN1Cc2cccc3[nH]c(=S)n(c23)C[C@@H]1C`, the IC95 in test [3] was found to be 200 nM.

Consider `CCc1cc(CCc2cc3ccccc3o2)c(O)nc1C`, for which the concentration for half-maximal inhibition (IC50) in test [1] is 77 nM.

The molecule `CCc1cc(CCc2nc3ccccc3s2)c(O)nc1C` displayed an IC50 in test [1] of 370 nM.

Consider `CCc1cc(CCN2C(=O)c3ccccc3C2=O)c(O)nc1C`, for which, in test [2], the IC95 came out at 40000 nM. In test [1], the IC50 turned out to be 3700 nM.

For the molecule `CCc1cc(NCc2nc3c(C)ccc(C)c3o2)c(O)nc1C`, the IC95 in test [2] came out at 150 nM; in test [3], 50 nM. Besides, in test [1], 20 nM corresponded to half-maximal inhibition (IC50).

As to `CCc1cc(CCc2nc3c(Cl)ccc(Cl)c3o2)c(O)nc1C`, in test [3], the IC95 worked out at 100 nM. Also, inhibition in test [1] was half-maximal at 9.6 nM (IC50).

The molecule `CCc1cc(NCc2cc3ccccc3o2)c(O)nc1C` registered an IC50 in test [1] of 235 nM.

On to `CCc1cc(NCc2nc3ccccc3s2)c(O)nc1C`, for which, in test [1], half-maximal inhibition (IC50) required 350 nM.

In test [1], `CCc1cc(CCc2nc3c(C)ccc(C)c3o2)c(=O)[nH]c1C` returned an IC50 of 23 nM.
